IC50 data for 18 compounds are collected here from ChEMBL document CHEMBL1138142, “Novel endoperoxides: synthesis and activity against Candida species” (Bioorg Med Chem Lett, 2006).

Common to all, as to type: functional, organism-based
In assay [1] the test system is Pichia kudriavzevii. Nature of the assay: Inhibitory activity against Candida krusei. In short, it runs like this:
(§1)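 Microbroth dilution in YEPD (1% yeast extract, 2% peptone, 2% glucose, […]), starting inoculum A595 0.2–0.3; compounds as twofold serial dilutions down from 1 mM, growth control on same plate. Shaken at 35 °C; A595 read at addition and 2 h later. Triplicates averaged, IC50 (50% growth inhibition) calculated. Strains: C. albicans JRW #5, C. krusei WM 03,204 (clinical isolates), C. tropicalis ATCC 750.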

Assay [2] has as its system Candida tropicalis. Nature of the assay: Inhibitory activity against Candida tropicalis. In outline: as §1
The test system of assay [3] is Candida albicans. The assay is described as follows: Inhibitory activity against Candida albicans. In outline: as §1

One may read the IC50 as the point on the concentration scale where inhibition reaches its midpoint. High values mean weaker potency, low ones greater potency.

Take `C1CCC([C@H]2OO[C@@H](C3CCCCC3)[C@H]3O[C@H]32)CC1`: the IC50 was 400 µM in assay [1] (Pichia kudriavzevii), 25 µM in assay [2] (Candida tropicalis) and 100 µM in assay [3] (Candida albicans).
As for `C1=C[C@@H](C2CCCC2)OOC1`, the 50% inhibitory concentration (IC50) in assay [1] (Pichia kudriavzevii) was more than 1000 µM; in assay [2] (Candida tropicalis), 250 µM; in assay [3] (Candida albicans) it was 500 µM.
`C1CCC([C@H]2OO[C@@H](C3CCCC3)[C@@H]3O[C@@H]32)C1`: the IC50 was found to be 63 µM in assay [1] (Pichia kudriavzevii), 125 µM in assay [2] (Candida tropicalis) and 125 µM in assay [3] (Candida albicans).
For `C1CCC([C@H]2OOC[C@@H]3O[C@@H]32)C1`, the IC50 came out at 500 µM in assay [1] (Pichia kudriavzevii), 250 µM in assay [2] (Candida tropicalis) and 500 µM in assay [3] (Candida albicans).
For `C1CCC([C@H]2OOC[C@@H]3O[C@@H]32)CC1`, the IC50 in assay [1] (Pichia kudriavzevii) was 500 µM; in assay [2] (Candida tropicalis) it was 125 µM; in assay [3] (Candida albicans) it was 250 µM.
The matching figures for `O=C(C1CCCCC1)[C@H]1O[C@H]1[C@@H](O)C1CCCCC1`: 500 µM, 63 µM and 250 µM.
The matching figures for `C1=C[C@H](C2CCCC2)OO[C@@H]1C1CCCC1`: more than 1000 µM, 125 µM and 250 µM.
`C1=C[C@@H](C2CCCCC2)OOC1`: the values for the IC50 in assay [1] (Pichia kudriavzevii), in assay [2] (Candida tropicalis) and in assay [3] (Candida albicans) were 75 µM, 40 µM and 9.5 µM, respectively.
The matching figures for `C1=C[C@H](C2CCCCC2)OO[C@@H]1C1CCCCC1`: 400 µM, 200 µM and more than 1000 µM.
On to `C1CCC([C@H]2OOC[C@H]3O[C@@H]23)C1`, for which the values for the IC50 in assay [1] (Pichia kudriavzevii), in assay [2] (Candida tropicalis) and in assay [3] (Candida albicans) were 300 µM, 75 µM and 250 µM, respectively.
For `C1CC([C@H]2OO[C@@H](C3CCC3)[C@@H]3O[C@@H]32)C1`, the IC50 in assay [1] (Pichia kudriavzevii) was found to be 500 µM; in assay [2] (Candida tropicalis), 500 µM; in assay [3] (Candida albicans) it was 250 µM.
With `C1=C[C@H](C2CCC2)OO[C@@H]1C1CCC1`, the figures for the IC50 in assay [1] (Pichia kudriavzevii), in assay [2] (Candida tropicalis) and in assay [3] (Candida albicans) were 250 µM, 125 µM and 125 µM, respectively.
For the compound `C1CC([C@H]2OO[C@@H](C3CCC3)[C@H]3O[C@H]32)C1`, the IC50 turned out to be 500 µM in assay [1] (Pichia kudriavzevii), 250 µM in assay [2] (Candida tropicalis) and 250 µM in assay [3] (Candida albicans).
With `C1CCC([C@H]2OO[C@@H](C3CCCCC3)[C@@H]3O[C@@H]32)CC1`, the results for the IC50 in assay [1] (Pichia kudriavzevii), in assay [2] (Candida tropicalis) and in assay [3] (Candida albicans) were more than 1000 µM, 200 µM and 100 µM, respectively.
The like results for `C1CCC([C@H]2OO[C@@H](C3CCCC3)[C@H]3O[C@H]32)C1` were, in that order, 125 µM, 125 µM and 250 µM.
On to `C[C@@H]1[C@H](O)[C@@H](C)/C=C/C=C/C=C/C=C/C=C/C=C/C=C/[C@H](O[C@@H]2O[C@H](C)[C@@H](O)[C@H](N)[C@@H]2O)C[C@@H]2O[C@](O)(C[C@@H](O)C[C@@H](O)[C@H](O)CC[C@@H](O)C[C@@H](O)CC(=O)O[C@H]1C)C[C@H](O)[C@H]2C(=O)O` [AMPHOTERICIN B], for which the IC50 in assay [1] (Pichia kudriavzevii) is 0.2 µM; in assay [2] (Candida tropicalis), 0.1 µM; in assay [3] (Candida albicans) it was less than 0.5 µM.
In the case of `CC(=O)N1CCN(c2ccc(OCC3COC(Cn4ccnc4)(c4ccc(Cl)cc4Cl)O3)cc2)CC1` (centres undefined) [KETOCONAZOLE], the values for the IC50 in assay [1] (Pichia kudriavzevii), in assay [2] (Candida tropicalis) and in assay [3] (Candida albicans) were 100 µM, 12 µM and 250 µM, respectively.
With NYSTATIN, the results for the concentration for half-maximal inhibition (IC50) in assay [1], in assay [2] and in assay [3] were 100 µM, 100 µM and 250 µM, respectively.
